Activity calls are given as the source filed them. The calls are words filed in the database; no cut-off is given here.
Test system: Mus musculus
Assay: Induction of interferon level >= 32 units/mL in po dosed CD-1 mouse serum after 18 to 20 hrs by vesicular stomatitis virus plaque reduction assay
Assay type: functional
Conditions: CD-1, Serum, read-out: MED
How it was run: (§1)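 Female CD-1 mice (15 g; at least three per dose) received compound dissolved or suspended in sterile distilled water, orally or ip. They were bled 18–20 hr later and sera pooled. Interferon was titrated by plaque reduction in mouse L cells challenged with vesicular stomatitis virus, with an NIAID reference mouse interferon standard. MED was the lowest dose giving ≥32 units/ml. Top doses were 400 mg/kg po and 300 mg/kg ip.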

Structure (SMILES)	minimal effective dose
Cc1nn(C)c2nc3ccccc3c(NCCCCCN(C)C)c12.Cl	200 mg/kg
Cc1nn(C)c2nc3ccccc3c(NCCN(C)C)c12.Cl	400 mg/kg
Cc1nn(C)c2nc3ccccc3c(NCCCN3CCCC3)c12.Cl	200 mg/kg
Cc1nn(C)c2nc3cc(Cl)ccc3c(NCCCN(C)C)c12.Cl	≥ 100 mg/kg
Cc1ccc2c(NCCCN(C)C)c3c(C)nn(C)c3nc2c1C.Cl	200 mg/kg
COc1cc(OC)c2c(NCCCN(C)C)c3c(C)nn(C)c3nc2c1.Cl	25 mg/kg
CCN(CC)CCCNc1c2ccccc2nc2c1c(C)nn2C.Cl	400 mg/kg
COc1cc2nc3c(c(C)nn3C)c(NCCCN(C)C)c2cc1OC.Cl	50 mg/kg
Cc1nn(C)c2nc3ccccc3c(NCCCCCCN(C)C)c12.Cl	200 mg/kg
Cc1ccc2nc3c(c(C)nn3C)c(NCCCN(C)C)c2c1.Cl	50 mg/kg
Cc1nn(C)c2nc3ccccc3c(NCCCCN(C)C)c12.Cl	200 mg/kg
Cc1cc(C)c2nc3c(c(C)nn3C)c(NCCCN(C)C)c2c1.Cl	400 mg/kg
CN(C)CCCNc1c2ccccc2nc2c1cnn2C.Cl	200 mg/kg
Cc1cc2nc3c(c(C)nn3C)c(NCCCN(C)C)c2cc1C.Cl	50 mg/kg
CCNc1ccc2nc3c(c(C)nn3C)c(NCCCN(C)C)c2c1.Cl	50 mg/kg
COc1cccc2c(NCCCN(C)C)c3c(C)nn(C)c3nc12.Cl	100 mg/kg
CN(C)CCCNc1c2ccccc2nc2c1ccn2C	200 mg/kg
Cc1nn(C)c2nc3ccc(F)cc3c(NCCCN(C)C)c12.Cl	≥ 400 mg/kg
Cc1nn(C)c2nc3cc(F)ccc3c(NCCCN(C)C)c12.Cl	≥ 100 mg/kg
CCN(CC)CC(O)CNc1c2ccccc2nc2c1c(C)nn2C.Cl (centres undefined)	400 mg/kg
Cc1nn(C)c2nc3c(ccc4ncccc43)c(NCCCN(C)C)c12.Cl	100 mg/kg
CNCCCNc1c2ccccc2nc2c1c(C)nn2C.Cl	200 mg/kg
Cc1nn(C)c2nc3cc(CO)ccc3c(NCCCN(C)C)c12.Cl	200 mg/kg
COc1cccc2nc3c(c(C)nn3C)c(NCCCN(C)C)c12.Cl	100 mg/kg
COc1ccc2c(NCCCN(C)C)c3c(C)nn(C)c3nc2c1.Cl	50 mg/kg

Test system: Mus musculus
Assay: Induction of interferon level in CD-1 mouse serum at 400 mg/kg, po after 18 to 20 hrs by vesicular stomatitis virus plaque reduction assay
Assay type: functional, organism-based
Parameters: dose 400 mg/kg
Conditions: not given
How it was run: (§2)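 Dosing was oral or ip in 15-g female CD-1 mice, at least three per dose level, with compound in sterile distilled water as a solution or suspension. Pooled sera were collected 18–20 hr after dosing. Interferon units/ml were quantified by a plaque reduction assay on mouse L cells with vesicular stomatitis virus challenge, run against an NIAID reference mouse interferon standard.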

Structure (SMILES)	Activity
Cc1nn(C)c2nc3ccccc3c(NCCCO)c12	inactive
Cc1nn(C)c2nc3cccc([N+](=O)[O-])c3c(NCCCN(C)C)c12	inactive
Cc1nn(C)c2nccc(NCCCN(C)C)c12	inactive
Cc1nn(C)c2nc3cc(N)ccc3c(NCCCN(C)C)c12	inactive
Cc1nn(C)c2nc3ccccc3c(N)c12	inactive
Cc1nn(C)c2nc3c(cnn3C)c(NCCCN(C)C)c12	inactive
Cc1nn(C)c2nc3cccc(NCCCN(C)C)c3cc12	inactive
Cc1nn(C)c2nc3c(cc12)CCCC3	inactive
Cc1nn(C)c2ncc(C(=O)O)c(NCCCN(C)C)c12	inactive
Cc1nn(C)c2nc3cc(C(N)=O)ccc3c(NCCCN(C)C)c12	inactive
Cc1cccc2c(NCCCN(C)C)c3ccccc3nc12	inactive
CCN(CC)CCCC(C)Nc1c2ccccc2nc2c1c(C)nn2C (centres undefined)	inactive
Cc1nn(C)c2nc3c(c(C)nn3C)c(NCCCN(C)C)c12	inactive
Cc1nn(C)c2nc3ccccc3c(Cl)c12	inactive
CSCCCNc1c2ccccc2nc2c1c(C)nn2C	inactive
Cc1nn(C)c2nc3ccccc3c(NCCCCl)c12	inactive
CNc1c2ccccc2nc2c1c(C)nn2C	inactive
Cc1nsc2nc3ccccc3c(NCCCN(C)C)c12	inactive
Cc1nn(C)c2nc3ccccc3c(NCCC[S+](C)[O-])c12 (centres undefined)	inactive
Cc1nn(C)c2nc3ccccc3c(CCNCCCN(C)C)c12	inactive
Cc1nn(C)c2c1Cc1ccccc1N2	inactive
CC(=O)Nc1ccc2c(NCCCN(C)C)c3c(C)nn(C)c3nc2c1	inactive
Cc1nn(C)c2nc3ccccc3c(SCc3ccccc3)c12	inactive
Cc1nn(C)c2nc3ccccc3cc12	inactive

Test system: Mus musculus
Assay: Induction of interferon level >= 32 units/mL in ip dosed CD-1 mouse serum after 18 to 20 hrs by vesicular stomatitis virus plaque reduction assay
Assay type: functional
Conditions: CD-1, Serum, read-out: MED
How it was run: as §1

Structure (SMILES)	minimal effective dose
Cc1nn(C)c2nc3ccccc3c(NCCCCCN(C)C)c12.Cl	150 mg/kg
Cc1nn(C)c2nc3cc(Cl)ccc3c(NCCCN(C)C)c12.Cl	≥ 100 mg/kg
Cc1ccc2c(NCCCN(C)C)c3c(C)nn(C)c3nc2c1C.Cl	200 mg/kg
COc1cc(OC)c2c(NCCCN(C)C)c3c(C)nn(C)c3nc2c1.Cl	25 mg/kg
CCN(CC)CCCNc1c2ccccc2nc2c1c(C)nn2C.Cl	300 mg/kg
COc1cc2nc3c(c(C)nn3C)c(NCCCN(C)C)c2cc1OC.Cl	50 mg/kg
Cc1nn(C)c2nc3ccccc3c(NCCCNC(C)(C)C)c12.Cl	≥ 300 mg/kg
Cc1ccc2nc3c(c(C)nn3C)c(NCCCN(C)C)c2c1.Cl	50 mg/kg
Cc1nn(C)c2nc3ccccc3c(NCCCN)c12.Cl	≥ 300 mg/kg
Cc1nn(C)c2nc3cc4ccccc4cc3c(NCCCN(C)C)c12.Cl	100 mg/kg
Cc1nn(C)c2nc3ccccc3c(NCCCCNc3c4ccccc4nc4c3c(C)nn4C)c12	≥ 300 mg/kg
CCN1CCCC(Nc2c3ccccc3nc3c2c(C)nn3C)C1.Cl (centres undefined)	≥ 300 mg/kg
Cc1cc2nc3c(c(C)nn3C)c(NCCCN(C)C)c2cc1C.Cl	25 mg/kg
Cc1nn(C)c2nc3ccccc3c(NCCCN3CCNCC3)c12.Cl	100 mg/kg
CCNc1ccc2nc3c(c(C)nn3C)c(NCCCN(C)C)c2c1.Cl	25 mg/kg
COc1cccc2c(NCCCN(C)C)c3c(C)nn(C)c3nc12.Cl	50 mg/kg
Cc1nn(C)c2nc3ccccc3c(NN3CCN(C)CC3)c12.Cl	300 mg/kg
Cc1nn(C)c2nc3c(ccc4ncccc43)c(NCCCN(C)C)c12.Cl	100 mg/kg
CNCCCNc1c2ccccc2nc2c1c(C)nn2C.Cl	150 mg/kg
Cc1nn(C)c2nc3ccccc3c(NCCCN3CCN(C)CC3)c12.Cl	300 mg/kg
Cc1nn(C)c2nc3cc(CO)ccc3c(NCCCN(C)C)c12.Cl	100 mg/kg
Cc1nn(C)c2nc3ccccc3c(CNCCCN(C)C)c12.Cl	≥ 300 mg/kg
COc1cccc2nc3c(c(C)nn3C)c(NCCCN(C)C)c12.Cl	100 mg/kg
Cc1nn(C)c2nc3ncccc3c(NCCCN(C)C)c12.Cl	≥ 300 mg/kg
Cc1nn(C)c2nc3ccccc3c(NCCCNC(C)C)c12.Cl	≥ 300 mg/kg
Cc1nn(C)c2nc3ccccc3c(NCCCN(C)CCCN(C)C)c12.Cl	> 300 mg/kg
COc1ccc2c(NCCCN(C)C)c3c(C)nn(C)c3nc2c1.Cl	50 mg/kg

Test system: Mus musculus
Assay: Toxicity in CD-1 mouse at 300 mg/kg, ip
Assay type: organism-based
Parameters: dose 300 mg/kg, route intraperitoneal
Conditions: in vivo

Structure (SMILES)	Activity
Cc1nn(C)c2nc3ccccc3c(NCCCNC3CCCCC3)c12.Cl	Toxic

Test system: Mus musculus
Assay: Induction of interferon level in CD-1 mouse serum at 300 mg/kg, ip after 18 to 20 hrs by vesicular stomatitis virus plaque reduction assay
Assay type: functional, organism-based
Parameters: dose 300 mg/kg
Conditions: not given
How it was run: as §2

Structure (SMILES)	Activity
Cc1nn(CC(=O)O)c2nc3ccccc3c(NCCCN(C)C)c12	inactive
COc1ccc(-n2nc(C)c3c(NCCCN(C)C)c4ccccc4nc32)cc1	inactive
Cc1nn(C)c2nc3ccccc3c(NCCCNC=O)c12	inactive
Cc1nn(-c2ccc(C(=O)O)cc2)c2nc3ccccc3c(NCCCN(C)C)c12	inactive
Cc1nn(C)c2nc3cccc(N)c3c(NCCCN(C)C)c12	inactive
Cc1nn(C)c2nc3ccc(S(=O)(=O)NCCCN(C)C)cc3c(NCCCN(C)C)c12	inactive
Cc1nn(C)c2nc3ccccc3c(NCc3ccccc3N(C)C)c12	inactive
Cc1nn(C)c2nc3ccccc3c(NCCCN(CCO)CCO)c12	inactive
Cc1cc(Nc2ccccc2C(=O)NCCCN(C)C)n(C)n1	inactive
Cc1nn(C)c2nc3ccccc3c(NC34CC5CC(CC(C5)C3)C4)c12	inactive
Cc1nn(CC(=O)NCCCN(C)C)c2nc3ccccc3c(NCCCN(C)C)c12	inactive
Cc1nn(C)c2nc3ccc(S(=O)(=O)O)cc3c(NCCCN(C)C)c12	inactive
CN(C)CCCNc1ccnc2ccccc12	inactive
Cc1nn(-c2ccccc2)c2nc3ccccc3c(NCCCN(C)C)c12	inactive
Cc1nn(C)c2nc3ccccc3c(S)c12	inactive
Cc1nn(C)c2nc3cc(C(=O)O)ccc3c(NCCCN(C)C)c12	inactive
Cc1nn(C)c2nc3ccccc3c(CCNCCCNCCCN(C)C)c12	inactive
Cc1nn(C)c2nc3cc(C(=O)NCCCN(C)C)ccc3c(NCCCN(C)C)c12	inactive
Cc1nn(C)c2nc3ccccc3c(N3CCCCC3CCN(C)C)c12 (centres undefined)	inactive

Structure (SMILES)	Activity
Cc1nn(C)c2nc3ccc(N)cc3c(NCCCN(C)C)c12	inactive
Cc1cc(NCCCNc2c3ccccc3nc3c2c(C)nn3C)n(C)n1	inactive
Cc1cc(Nc2ccccc2CNCCCN(C)C)n(C)n1	inactive
Cc1nn(C)c2nc3ccc(S(N)(=O)=O)cc3c(NCCCN(C)C)c12	inactive
Cc1nn(C)c2nc3ccccc3c(NCCCC(=O)O)c12	inactive
Cc1n[nH]c2nc3ccccc3c(NCCCN(C)C)c12	inactive
COC(=O)c1ccc2c(NCCCN(C)C)c3c(C)nn(C)c3nc2c1	inactive
Cc1cc(Nc2c3ccccc3nc3c2c(C)nn3C)n(C)n1	inactive
Cc1nn(C)c2nc3c(Cl)cccc3c(NCCCN(C)C)c12	inactive
Cc1nn(C)c2nc3ccc(O)cc3c(NCCCN(C)C)c12	inactive
CNCc1c2ccccc2nc2c1c(C)nn2C	inactive
COC(=O)CCCNc1c2ccccc2nc2c1c(C)nn2C	inactive
Cc1nn(C)c2nc3cc(O)ccc3c(NCCCN(C)C)c12	inactive
Cc1nn(CCO)c2nc3ccccc3c(NCCCN(C)C)c12	inactive
CN(C)CCCNc1ccncc1	inactive
Cc1nn(C)c2nc3ncncc3c(NCCCN(C)C)c12	inactive
CC(=O)Nc1ccc2nc3c(c(C)nn3C)c(NCCCN(C)C)c2c1	inactive
Cc1nn(C)c2nc3cc([N+](=O)[O-])ccc3c(NCCCN(C)C)c12	inactive
